From ChEMBL document CHEMBL5543089, “Discovery of a novel, highly potent EZH2 PROTAC degrader for targeting non-canonical oncogenic functions of EZH2” (Eur J Med Chem, 2024)
Calls of active or inactive are those of the source. The calls are words filed in the database; no cut-off is given here.

Experiments:
[1] = target: T1, von Hippel-Lindau disease tumor suppressor/Histone-lysine N-methyltransferase EZH2 (Homo sapiens, UniProt Q15910+P40337); test: PROTAC activity at VHL/EZH2 degradation in MLLr AML cell line human EOL1 cells assessed as protein degradation at 0.5 uM measured after 24 hrs in presence of 5 uM EPZ-6438 by Western blot analysis; type: cell-based
Method in brief: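 EOL-1 cells were pre-treated for 2 h with MLN4924 (0.05 μM), EPZ-6438 (5 μM) or VHL-1 (5 μM), then given 0.5 μM degrader for 24 h. EZH2 was assessed by Western blot against β-actin. Blots are representative of two biological experiments.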

[2] = target: T1, von Hippel-Lindau disease tumor suppressor/Histone-lysine N-methyltransferase EZH2; test: PROTAC activity at VHL/EZH2 degradation in human RS4-11 cells assessed as protein degradation at 0.1 uM measured after 24 hrs by Western blot analysis; type: cell-based
Method in brief: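 Cells were seeded at 0.5–2 million per well and treated for 24 h, or for the stated times at 300 nM in the time course. Lysis was in RIPA with protease inhibitors; ~10 μg protein was run on SDS-PAGE and blotted to PVDF. Detection used fluorescent immunoblotting for EZH2, EED and SUZ12, with β-actin as loading control. Blots are representative of two biological experiments.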

T1 sequence (P40337 whole entry, looked up): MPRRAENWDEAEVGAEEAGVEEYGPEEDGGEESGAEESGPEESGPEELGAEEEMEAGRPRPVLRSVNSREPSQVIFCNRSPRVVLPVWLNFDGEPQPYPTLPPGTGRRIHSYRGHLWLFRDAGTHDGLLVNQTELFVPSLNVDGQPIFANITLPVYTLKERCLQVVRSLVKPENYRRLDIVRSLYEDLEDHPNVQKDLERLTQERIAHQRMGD
T1 sequence (Q15910 whole entry, looked up): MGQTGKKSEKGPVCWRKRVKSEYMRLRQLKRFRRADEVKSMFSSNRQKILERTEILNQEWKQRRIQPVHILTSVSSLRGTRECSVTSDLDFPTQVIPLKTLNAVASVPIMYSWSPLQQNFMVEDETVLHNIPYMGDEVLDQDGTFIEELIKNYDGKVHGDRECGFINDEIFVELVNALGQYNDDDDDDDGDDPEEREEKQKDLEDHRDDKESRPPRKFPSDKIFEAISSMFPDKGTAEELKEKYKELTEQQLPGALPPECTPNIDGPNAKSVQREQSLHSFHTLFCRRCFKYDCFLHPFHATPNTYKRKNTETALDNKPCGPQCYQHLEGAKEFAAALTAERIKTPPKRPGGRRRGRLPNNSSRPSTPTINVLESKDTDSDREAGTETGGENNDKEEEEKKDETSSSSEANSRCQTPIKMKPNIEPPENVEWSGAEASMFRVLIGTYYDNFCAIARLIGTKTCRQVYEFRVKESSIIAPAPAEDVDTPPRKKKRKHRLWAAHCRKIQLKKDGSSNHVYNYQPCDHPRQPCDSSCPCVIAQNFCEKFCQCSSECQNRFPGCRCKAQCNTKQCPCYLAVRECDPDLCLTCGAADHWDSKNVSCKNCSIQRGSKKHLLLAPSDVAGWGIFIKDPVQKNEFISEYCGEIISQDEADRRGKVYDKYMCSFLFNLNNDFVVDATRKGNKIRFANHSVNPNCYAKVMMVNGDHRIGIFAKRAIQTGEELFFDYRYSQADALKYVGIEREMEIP

Activity [1]: inactive
Activity [2]: Active
Structure (SMILES): CCN(c1cc(-c2ccc(CN3CCN(CCC(=O)NCCCCCCCCCCC(=O)N[C@H](C(=O)N4C[C@H](O)C[C@H]4C(=O)NCc4ccc(-c5scnc5C)cc4)C(C)(C)C)CC3)cc2)cc(C(=O)NCc2c(C)cc(C)[nH]c2=O)c1C)C1CCOCC1
